Experimental data published in ChEMBL document CHEMBL1126650, “Synthesis and structure-activity relationships of novel benzimidazole and imidazo[4,5-b]pyridine acid derivatives as thromboxane A2 receptor antagonists” (J Med Chem, 1993).

Legend:
[1] = biological target: T1, Thromboxane A2 receptor (Homo sapiens) (UniProt P21731); assay: In vitro for percent inhibition against TXA2 / PGH-2 receptor using [125I]PTA-OH in human platelets at 10 e-5 M
T1 sequence (whole entry): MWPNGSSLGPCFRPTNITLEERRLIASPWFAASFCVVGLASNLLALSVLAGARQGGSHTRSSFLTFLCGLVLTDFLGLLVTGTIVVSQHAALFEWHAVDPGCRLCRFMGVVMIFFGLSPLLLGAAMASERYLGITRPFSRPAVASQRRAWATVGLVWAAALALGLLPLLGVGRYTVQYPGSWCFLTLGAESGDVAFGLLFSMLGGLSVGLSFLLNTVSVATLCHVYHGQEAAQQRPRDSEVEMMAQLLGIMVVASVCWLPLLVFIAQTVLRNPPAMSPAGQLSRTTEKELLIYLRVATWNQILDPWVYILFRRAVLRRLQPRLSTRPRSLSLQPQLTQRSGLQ
In short: (§1)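 Washed human platelets from volunteer blood drawn into EDTA 5 mM and indomethacin 20 µM (final); PRP at 200 g, pellet at 2000 g. 5 × 10^7 platelets incubated 30 min at 37 °C with 0.1 nM [125I]PTA-OH in Tris/NaCl/dextrose/indomethacin buffer, pH 7.4. Screening at 10^-7 and 10^-5 M. Filtration, gamma counting. Nonspecific binding set by a tetrahydrocarbazole-acetic acid antagonist. Triplicate.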

[2] = biological target: T1, Thromboxane A2 receptor (Homo sapiens); assay: Tested in vitro for percent inhibition against TXA2 / PGH-2 receptor using [125I]PTA-OH in human platelets at 10 e-7 M; in short: as §1
Thromboxane A2 receptor = biological target: T2, Thromboxane A2 receptor (Homo sapiens, UniProt P21731); assay: Tested in vitro for inhibition constant against TXA2 / PGH-2 receptor using [125I]PTA-OH binding affinity to human platelets
T2 sequence (P21731 whole entry): T1 sequence (whole entry)

Cavia porcellus [3] = assay: In vivo inhibition of […]- epoxymethano-PGH2 (1 uM) induced platelet aggregation of guinea pig platelet-rich plasma (PRP) 1 hr after per os administration at 0.3 mg/kg po; assay type: functional
In short: (§2)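 Guinea pigs dosed orally. Platelet-rich plasma taken 1 h later and aggregation triggered with 11,9-epoxymethano-PGH2 (U-IPA) at 1 µM.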

Cavia porcellus [4] = assay: In vivo inhibition of […]- epoxymethano-PGH2 (1 uM) induced platelet aggregation of guinea pig platelet-rich plasma (PRP) 1 hr after per os administration at 1 mg/kg po; assay type: functional; in short: as §2

| inhibition [1] | inhibition [2] | Ki (Thromboxane A2 receptor) | Compound | inhibition in vivo at 0.3 mg/kg (Cavia porcellus [3]) | inhibition in vivo at 1 mg/kg (Cavia porcellus [4]) |
| --- | --- | --- | --- | --- | --- |
| 100% | 14% |  | CC(C)(CC(=O)O)Cc1nc2cc(Cl)c(Cl)cc2n1Cc1ccc(Cl)cc1 |  |  |
| 95% | 74% |  | CC(C)(CC(=O)O)Cc1nc2cc(Cl)ccc2n1Cc1ccc(Br)cc1F |  |  |
| 100% | 57% |  | CCC(C)(CC(=O)O)Cc1nc2ccccc2n1Cc1ccc(Cl)cc1 (stereo not given) |  |  |
| 90% | 7% |  | CC(C)(CC(N)=O)Cc1nc2ccccc2n1Cc1ccc(Cl)cc1 |  |  |
| 17% | 0% |  | O=C(O)CC(Cc1nc2ccccc2n1Cc1ccc(Cl)cc1)c1ccccc1 (stereo not given) |  |  |
| 92% | 71% | 12 nM | CC(C)(CC(=O)O)Cc1nc2cc(Cl)ccc2n1Cc1ccc(Cl)c(Cl)c1 |  |  |
| 95% | 92% | 12 nM | CC(C)(CC(=O)O)Cc1nc2cc(F)ccc2n1Cc1ccc(Br)cc1 |  |  |
| 64% | 27% |  | O=C(O)CCCSc1nc2cccnc2n1Cc1ccc(Cl)cc1 |  |  |
| 100% | 95% | 20 nM | COc1ccc(Cn2c(CC(C)(C)CC(=O)O)nc3cc(Cl)ccc32)cc1 |  |  |
| 62% | 41% | 39 nM | CC(C)(CC(=O)O)Cc1nc2cccnc2n1Cc1ccc(Cl)cc1 |  |  |
| 83% | 9% |  | CC(Sc1nc2cc(F)ccc2n1Cc1ccc(Cl)cc1)C(=O)O (stereo not given) |  |  |
| 96% | 86% | 16 nM | CC(C)(CC(=O)O)Cc1nc2ccccc2n1Cc1ccc(Br)cc1 |  |  |
| 67% | 38% |  | CC(C)(CC(=O)O)Cc1nc2cc(Br)ccc2n1Cc1ccc(Cl)cc1 |  |  |
| 100% | 10% |  | CC(CC(=O)O)Cc1nc2ccccc2n1Cc1ccc(Cl)cc1 (stereo not given) |  |  |
| 28% | 0% |  | CC(C)(CC(=O)O)c1nc2ccccc2n1Cc1ccc(Cl)cc1 |  |  |
| 89% | 87% | 6 nM | CSc1ccc(Cn2c(CC(C)(C)CC(=O)O)nc3cc(Cl)ccc32)cc1 |  |  |
| 100% | 100% |  | CC(C)(CC(=O)O)Cc1nc2cc(F)ccc2n1Cc1ccc(S(C)(=O)=O)cc1 |  |  |
| 96% | 50% |  | CC(C)(CC(=O)O)Cc1nc2ccccc2n1Cc1ccc(O)cc1 |  |  |
| 77% | 58% |  | CC(C)(CC(=O)O)Cc1nc2cc(F)ccc2n1Cc1ccc(Cl)cc1F |  |  |
| 82% | 69% |  | CC(C)(CC(=O)O)Cc1nc2cc(Cl)ccc2n1Cc1ccc(S(C)(=O)=O)cc1 |  |  |

| inhibition [1] | inhibition [2] | Ki (Thromboxane A2 receptor) | Compound | inhibition in vivo at 0.3 mg/kg (Cavia porcellus [3]) | inhibition in vivo at 1 mg/kg (Cavia porcellus [4]) |
| --- | --- | --- | --- | --- | --- |
| 100% | 79% | 4 nM | COc1ccc(Cn2c(CC(C)(C)CC(=O)O)nc3cc(F)ccc32)cc1 |  |  |
| 97% | 35% | 160 nM | CCC(CC)(CC(=O)O)Cc1nc2ccccc2n1Cc1ccc(Cl)cc1 |  |  |
| 100% | 98% |  | CC(C)(CC(=O)O)Cc1nc2cc(Cl)ccc2n1Cc1ccc(Br)cc1 |  |  |
| 83% | 3% | 670 nM | CC(C)(Sc1nc2cc(F)ccc2n1Cc1ccc(Cl)cc1)C(=O)O |  |  |
| 92% | 89% |  | CC(C)(CC(=O)O)Cc1nc2cc(F)ccc2n1Cc1ccc(Cl)c(Cl)c1 |  |  |
| 95% | 13% |  | O=C(O)COc1ccc(CCNS(=O)(=O)c2ccccc2)cc1 |  |  |
| 100% | 94% | 7.8 nM | CC(C)(CC(=O)O)Cc1nc2cc(F)ccc2n1Cc1ccc(Cl)cc1 |  |  |
| 98% | 0% | 870 nM | O=C(O)CC1(Cc2nc3cc(F)ccc3n2Cc2ccc(Cl)cc2)CCCCC1 |  |  |
| 87% | 82% | 7 nM | CSc1ccc(Cn2c(CC(C)(C)CC(=O)O)nc3cc(Cl)cnc32)cc1 |  |  |
| 100% | 100% | 15.3 nM | O=C(O)CC1CCCc2c1n(Cc1ccc(Cl)cc1)c1ccc(F)cc21 (stereo not given) |  |  |
| 100% | 89% |  | COc1ccc(Cn2c(CC(C)(C)CC(=O)O)nc3ccccc32)cc1 |  |  |
| 100% | 85% |  | CC(C)(CC(=O)O)Cc1nc2ccccc2n1Cc1ccc(Cl)cc1 |  |  |
| 100% | 44% |  | COc1ccc2c(c1)nc(CC(C)(C)CC(=O)O)n2Cc1ccc(Cl)cc1 |  |  |
| 95% | 13% |  | CC(C)(CC(=O)O)Cc1nc2ccccc2n1Cc1ccccc1 |  |  |
| 100% | 37% | 140 nM | O=C(O)[C@H]1CCC[C@@H]1c1nc2cc(F)ccc2n1Cc1ccc(Cl)cc1 |  |  |
| 97% | 2% | 810 nM | O=C(O)[C@H]1CC[C@@H]1c1nc2cc(F)ccc2n1Cc1ccc(Cl)cc1 |  |  |
| 96% | 15% | 510 nM | O=C(O)[C@@H]1CC=CC[C@@H]1c1nc2cc(F)ccc2n1Cc1ccc(Cl)cc1 |  |  |
| 87% | 56% | 23 nM | CC(C)(CCC(=O)O)Cc1nc2cc(F)ccc2n1Cc1ccc(Cl)cc1 |  |  |
| 100% | 49% |  | CC(C)(CC(=O)O)Cc1nc2ccccc2n1Cc1cccc(C(F)(F)F)c1 |  |  |
| 100% | 98% |  | CC(C)(CC(=O)O)Cc1nc2cc(F)ccc2n1Cc1ccc(Br)cc1F |  |  |

| inhibition [1] | inhibition [2] | Ki (Thromboxane A2 receptor) | Compound | inhibition in vivo at 0.3 mg/kg (Cavia porcellus [3]) | inhibition in vivo at 1 mg/kg (Cavia porcellus [4]) |
| --- | --- | --- | --- | --- | --- |
| 100% | 28% |  | O=C(O)CCCCSc1nc2cc(F)ccc2n1Cc1ccc(Cl)cc1 |  |  |
| 100% | 30% |  | CC(C)(Sc1nc2cc(Cl)cnc2n1Cc1ccc(Cl)cc1)C(=O)O |  |  |
| 60% | 24% |  | O=C(O)CCCSc1nc2cc(Cl)cnc2n1Cc1ccc(Br)cc1F |  |  |
| 100% | 83% |  | CC(C)(CC(=O)O)Cc1nc2ccccc2n1Cc1ccc([N+](=O)[O-])cc1 |  |  |
| 100% | 71% |  | O=C(O)CC1(Cc2nc3cc(F)ccc3n2Cc2ccc(Cl)cc2)CCCC1 |  |  |
| 64% | 0% | 5600 nM | O=C(O)CCc1nc2cc(F)ccc2n1Cc1ccc(Cl)cc1 |  |  |
| 100% | 100% |  | CSc1ccc(Cn2c(CC(C)(C)CC(=O)O)nc3cc(F)ccc32)cc1 |  |  |
| 50% | 0% | 1700 nM | CC(C)(Cc1nc2cc(F)ccc2n1Cc1ccc(Cl)cc1)C(=O)O |  |  |
| 100% | 97% | 21 nM | CC(C)(CC(=O)O)Cc1nc2cc(Cl)cnc2n1Cc1ccc(Cl)cc1 [MIPITROBAN] | 44% | 81% |
| 98% | 80% | 52 nM | O=C(O)CC1(Cc2nc3cc(F)ccc3n2Cc2ccc(Cl)cc2)CC1 |  |  |
| 99% | 74% |  | CC(C)(CC(=O)O)Cc1nc2cc(Cl)ccc2n1Cc1ccc(Cl)cc1 |  |  |
| 99% | 88% | 11 nM | CC(C)(CC(=O)O)Cc1nc2ccccc2n1Cc1ccc(Br)cc1F |  |  |
| 100% | 52% |  | Cc1ccc(Cn2c(CC(C)(C)CC(=O)O)nc3ccccc32)cc1 |  |  |
| 87% | 77% |  | CC(C)(CC(=O)O)Cc1nc2cc(Cl)ccc2n1Cc1ccc(Cl)cc1F |  |  |
| 0% | 0% |  | CC(C)(CC#N)Cc1nc2ccccc2n1Cc1ccc(Cl)cc1 |  |  |
| 39% | 6% |  | O=C(O)CCCSc1nc2cc(Cl)cnc2n1Cc1ccc(Cl)cc1 |  |  |
| 93% | 8% |  | O=C(O)CCCSc1nc2cc(F)ccc2n1Cc1ccc(Cl)cc1 |  |  |
| 100% | 66% |  | CC(C)(CC(=O)O)Cc1nc2ccccc2n1Cc1ccc(F)cc1 |  |  |
